Laboratory results from ChEMBL document CHEMBL4406821, “Novel dual inhibitors targeting CDK4 and VEGFR2 synergistically suppressed cancer progression and angiogenesis” (Eur J Med Chem, 2019).
Active and inactive are the calls of the source. No cut-off for these calls is given here.

Tests used:
[1] = system: HeLa; assay: Antiproliferative activity against human HeLa cells assessed as reduction in cell viability at 40 to 80 nM incubated for 48 hrs by EdU staining based laser scanning confocal microscopy; assay type: functional
Summary of the method: (§1)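 Cells, 5×10^4, were seeded in 24-well plates and treated for 48 h. They were then labeled using an EdU Apollo 488 imaging kit with Hoechst 33342 nuclear stain and imaged by laser scanning confocal microscopy. Percent EdU-positive cells = EdU-positive/Hoechst-stained × 100%.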

[2] = target: LIM domain kinase 2 (Homo sapiens) (UniProt P53671); assay: Inhibition of recombinant human LIMK2 at 1 uM incubated for 40 mins in presence of [gamma-33P]-ATP by scintillation counting method relative to control
[3] = target: Transient receptor potential cation channel subfamily M member 7 (Homo sapiens) (UniProt Q96QT4); assay: Inhibition of recombinant human CHAK1 (1180 to end residues) at 1 uM using myelin ba as substrate incubated for 40 mins in presence of [gamma-33P]-ATP by scintillation counting method relative to control
Summary of the method: (§2)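 Tested at a single 1 uM in an outsourced commercial kinase-profiling panel, read as percent inhibition. Each value is the mean of two independent experiments.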

[4] = system: MDA-MB-231; assay: Antiproliferative activity against human MDA-MB-231 cells at 20 to 40 nM assessed as reduction in cell viability incubated for 48 hrs by EdU staining based laser scanning confocal microscopy; assay type: functional; summary of the method: as §1
[5] = system: T47D; assay: Induction of apoptosis in human T47D cells assessed as increase in late apoptotic cells at 20 to 40 nM incubated for 48 hrs by annexin V FITC and propidium iodide staining based flow cytometry; assay type: functional, cell-based
Summary of the method: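 Annexin V-FITC/PI double staining with flow-cytometric readout. MDA-MB-231, T-47D, SiHa and HeLa cells were treated with graded concentrations for 48 h. MDA-MB-231 and T-47D were grown in DMEM and SiHa in 1640 medium, each with 10% FBS and 1% penicillin/streptomycin at 37°C under 5% CO2. Early- and late-stage apoptotic fractions were scored.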

[6] = Volume of distribution in Sprague-Dawley rat at 10 mg/kg, iv by HPLC-MS analysis; assay type: ADME, organism-based; settings: in vivo
[7] = target: Insulin-like growth factor 1 receptor (Homo sapiens) (UniProt P08069); assay: Inhibition of recombinant activated human IGF1R (959 to end residues) at 1 uM using KKKSPGEYVNIEFG as substrate incubated for 40 mins in presence of [gamma-33P]-ATP by scintillation counting method relative to control
Summary of the method: (§3)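 Kinase panel profiling at 1 μM performed by Eurofins KinaseProfiler; percent inhibition reported as mean of two independent experiments.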

[8] = target: Serine/threonine-protein kinase TAO1 (Homo sapiens) (UniProt Q7L7X3); assay: Inhibition of recombinant human TAO1 (1 to 327 residues) at 1 uM using myelin basic protein as substrate incubated for 40 mins in presence of [gamma-33P]-ATP by scintillation counting method relative to control
[9] = system: Tyrosine-protein kinase BTK (Homo sapiens), Q06187 [R28H]; assay: Inhibition of recombinant full length human BTK R28H mutant at 1 uM using LSNLYHQGKFLQT as substrate incubated for 40 mins in presence of [gamma-33P]-ATP by scintillation counting method relative to control; summary of the method: as §2
[10] = target: PI3-kinase p110-alpha/p85-alpha (Homo sapiens) (UniProt P27986+P42336); assay: Inhibition of recombinant human full length PI3K p110alpha/p85alpha at 1 uM using phosphatidylinositol 4,5-bisphosphate as substrate incubated for 40 mins in presence of [gamma-33P]-ATP by scintillation counting method relative to control; assay type: protein-complex assay
[11] = target: Serine/threonine-protein kinase 38-like (Homo sapiens) (UniProt Q9Y2H1); assay: Inhibition of recombinant human NDR2 (83 to end residues) at 1 uM using RSRSRSRSRSRSRSR as substrate incubated for 40 mins in presence of [gamma-33P]-ATP by scintillation counting method relative to control
[12] = target: Casein kinase I isoform gamma-3 (Homo sapiens) (UniProt Q9Y6M4); assay: Inhibition of recombinant human CK1gamma3 (1 to 330 residues) at 1 uM using KRRRALS(p)VAS as substrate incubated for 40 mins in presence of [gamma-33P]-ATP by scintillation counting method relative to control; summary of the method: as §2
[13] = Toxicity in BALB/c mouse assessed as effect on blood parameter by measuring MCHC at 40 mg/kg, po administered once two days for 4 times by hematology analyzer; settings: in vivo
[14] = target: Aurora kinase C (Homo sapiens) (UniProt Q9UQB9); assay: Inhibition of recombinant human Aurora-C (35 to end residues) at 1 uM using AKRRRLSSLRA as substrate incubated for 40 mins in presence of [gamma-33P]-ATP by scintillation counting method relative to control; summary of the method: as §3
[15] = system: Mast/stem cell growth factor receptor Kit (Homo sapiens), P10721 [D816V]; assay: Inhibition of recombinant human cKIT D816V mutant (544 to end residues) at 1 uM using poly(Glu, Tyr) 4:1 as substrate incubated for 40 mins in presence of [gamma-33P]-ATP by scintillation counting method relative to control; summary of the method: as §2
[16] = MRT (0 to t) in Sprague-Dawley rat at 10 mg/kg, iv by HPLC-MS analysis; assay type: ADME, organism-based; settings: in vivo
[17] = target: Casein kinase 2 (Homo sapiens) (UniProt P67870+P68400+P19784+Q8NEV1); assay: Inhibition of recombinant full length human CK2 expressed in insect Sf21 cells at 1 uM using CK2 substrate peptide as substrate incubated for 40 mins in presence of [gamma-33P]-ATP by scintillation counting method relative to control; summary of the method: as §3
[18] = system: SiHa; assay: Antitumor activity against human SiHa cells xenografted in NOD/SCID BALB/c mouse assessed as reduction in tumor weight at 10 to 40 mg/kg, po administered for 21 days; assay type: functional, organism-based
[19] = Toxicity in BALB/c mouse assessed as effect on blood parameter by measuring RBC content at 40 mg/kg, po administered once two days for 4 times by hematology analyzer; settings: in vivo
[20] = target: Casein kinase I isoform gamma-2 (Homo sapiens) (UniProt P78368); assay: Inhibition of recombinant human CK1gamma2 (18 to end residues) at 1 uM using KRRRALS(p)VAS as substrate incubated for 40 mins in presence of [gamma-33P]-ATP by scintillation counting method relative to control; summary of the method: as §3
[21] = target: Tyrosine-protein kinase Fyn (Homo sapiens) (UniProt P06241); assay: Inhibition of recombinant full length human FYN at 1 uM using KVEKIGEGTYGVVYK as substrate incubated for 40 mins in presence of [gamma-33P]-ATP by scintillation counting method relative to control; summary of the method: as §3
[22] = target: Serine/threonine-protein kinase TAO2 (Homo sapiens) (UniProt Q9UL54); assay: Inhibition of recombinant human TAO2 (1 to 320 residues) at 1 uM using myelin basic protein as substrate incubated for 40 mins in presence of [gamma-33P]-ATP by scintillation counting method relative to control; summary of the method: as §2
[23] = system: T47D; assay: Antiproliferative activity against human T47D cells assessed as reduction in cell viability at 40 nM incubated for 48 hrs by EdU staining based laser scanning confocal microscopy; assay type: functional; summary of the method: as §1

Sequence of Transient receptor potential cation channel subfamily M member 7 (Homo sapiens) (Q96QT4 whole entry): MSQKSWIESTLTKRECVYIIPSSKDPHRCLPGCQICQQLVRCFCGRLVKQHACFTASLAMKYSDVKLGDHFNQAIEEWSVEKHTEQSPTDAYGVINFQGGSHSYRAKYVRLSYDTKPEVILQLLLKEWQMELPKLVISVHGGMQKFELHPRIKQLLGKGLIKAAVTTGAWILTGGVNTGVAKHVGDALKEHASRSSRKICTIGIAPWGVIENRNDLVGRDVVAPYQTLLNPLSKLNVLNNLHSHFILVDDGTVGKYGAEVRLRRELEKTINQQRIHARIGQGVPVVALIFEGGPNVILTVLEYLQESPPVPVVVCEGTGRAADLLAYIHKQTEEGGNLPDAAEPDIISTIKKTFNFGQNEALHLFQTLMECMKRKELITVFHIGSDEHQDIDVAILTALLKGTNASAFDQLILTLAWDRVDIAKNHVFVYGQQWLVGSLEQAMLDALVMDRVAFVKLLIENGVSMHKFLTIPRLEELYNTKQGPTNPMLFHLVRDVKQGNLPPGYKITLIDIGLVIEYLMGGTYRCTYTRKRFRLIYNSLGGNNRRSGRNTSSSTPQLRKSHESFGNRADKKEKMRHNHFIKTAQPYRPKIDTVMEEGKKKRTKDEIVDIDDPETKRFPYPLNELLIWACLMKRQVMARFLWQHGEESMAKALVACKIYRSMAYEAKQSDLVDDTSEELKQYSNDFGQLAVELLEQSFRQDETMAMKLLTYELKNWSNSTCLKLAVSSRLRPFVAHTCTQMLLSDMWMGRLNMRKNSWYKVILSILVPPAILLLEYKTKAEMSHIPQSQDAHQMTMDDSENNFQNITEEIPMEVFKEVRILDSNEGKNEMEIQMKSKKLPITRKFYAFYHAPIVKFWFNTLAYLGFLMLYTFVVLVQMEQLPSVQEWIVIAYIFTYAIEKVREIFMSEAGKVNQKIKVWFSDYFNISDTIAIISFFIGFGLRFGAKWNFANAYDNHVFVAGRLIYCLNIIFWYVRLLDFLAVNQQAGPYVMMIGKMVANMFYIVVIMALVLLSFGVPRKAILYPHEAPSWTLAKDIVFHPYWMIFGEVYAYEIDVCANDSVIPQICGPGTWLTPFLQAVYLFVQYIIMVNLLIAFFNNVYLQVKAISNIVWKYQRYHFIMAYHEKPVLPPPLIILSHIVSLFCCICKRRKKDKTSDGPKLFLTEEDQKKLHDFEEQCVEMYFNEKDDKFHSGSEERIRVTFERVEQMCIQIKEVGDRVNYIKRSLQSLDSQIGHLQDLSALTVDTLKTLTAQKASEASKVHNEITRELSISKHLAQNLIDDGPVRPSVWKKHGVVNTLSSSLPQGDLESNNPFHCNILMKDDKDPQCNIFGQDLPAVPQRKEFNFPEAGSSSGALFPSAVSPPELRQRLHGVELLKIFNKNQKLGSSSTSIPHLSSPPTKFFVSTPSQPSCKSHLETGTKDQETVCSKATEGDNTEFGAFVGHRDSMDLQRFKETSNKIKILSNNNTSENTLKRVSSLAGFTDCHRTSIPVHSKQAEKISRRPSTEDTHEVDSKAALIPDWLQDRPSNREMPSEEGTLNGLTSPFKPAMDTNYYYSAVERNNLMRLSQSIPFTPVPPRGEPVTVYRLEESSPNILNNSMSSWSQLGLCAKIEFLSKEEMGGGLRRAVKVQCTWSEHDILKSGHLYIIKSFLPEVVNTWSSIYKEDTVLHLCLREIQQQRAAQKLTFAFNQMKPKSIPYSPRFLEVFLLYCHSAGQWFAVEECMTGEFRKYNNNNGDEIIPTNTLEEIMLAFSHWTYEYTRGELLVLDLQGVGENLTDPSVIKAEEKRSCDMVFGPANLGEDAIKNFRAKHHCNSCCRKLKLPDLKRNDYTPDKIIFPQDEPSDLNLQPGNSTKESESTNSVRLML
Sequence of LIM domain kinase 2 (Homo sapiens) (P53671 whole entry, looked up, the tested form may be a part): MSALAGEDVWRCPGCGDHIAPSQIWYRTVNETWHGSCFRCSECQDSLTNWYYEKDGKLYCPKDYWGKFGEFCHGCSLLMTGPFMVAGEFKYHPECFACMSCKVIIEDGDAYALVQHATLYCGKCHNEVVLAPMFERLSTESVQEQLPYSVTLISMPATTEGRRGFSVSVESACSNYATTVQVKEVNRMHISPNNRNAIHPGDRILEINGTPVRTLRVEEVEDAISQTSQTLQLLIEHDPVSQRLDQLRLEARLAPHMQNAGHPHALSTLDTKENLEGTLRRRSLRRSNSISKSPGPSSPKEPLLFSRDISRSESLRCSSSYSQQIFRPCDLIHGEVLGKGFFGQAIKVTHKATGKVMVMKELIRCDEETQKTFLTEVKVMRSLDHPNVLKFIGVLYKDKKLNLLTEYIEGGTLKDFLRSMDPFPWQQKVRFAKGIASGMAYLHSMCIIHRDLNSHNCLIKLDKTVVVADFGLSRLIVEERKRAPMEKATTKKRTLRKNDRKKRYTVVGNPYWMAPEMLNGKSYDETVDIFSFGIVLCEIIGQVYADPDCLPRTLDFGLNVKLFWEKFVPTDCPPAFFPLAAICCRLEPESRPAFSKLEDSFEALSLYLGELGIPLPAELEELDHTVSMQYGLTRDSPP
Sequence of Casein kinase I isoform gamma-2 (Homo sapiens) (P78368 whole entry, looked up, canonical isoform): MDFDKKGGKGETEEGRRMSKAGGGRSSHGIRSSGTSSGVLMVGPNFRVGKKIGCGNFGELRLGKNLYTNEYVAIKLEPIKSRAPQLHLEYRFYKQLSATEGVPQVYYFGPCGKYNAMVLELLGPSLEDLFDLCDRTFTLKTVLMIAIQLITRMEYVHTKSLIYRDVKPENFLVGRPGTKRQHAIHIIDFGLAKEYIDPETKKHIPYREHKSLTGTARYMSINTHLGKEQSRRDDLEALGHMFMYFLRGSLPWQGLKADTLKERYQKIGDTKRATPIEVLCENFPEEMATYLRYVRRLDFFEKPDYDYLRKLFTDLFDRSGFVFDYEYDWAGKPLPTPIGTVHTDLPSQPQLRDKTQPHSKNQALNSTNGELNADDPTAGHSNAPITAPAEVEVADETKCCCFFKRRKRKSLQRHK
Sequence of Serine/threonine-protein kinase TAO2 (Homo sapiens) (Q9UL54 whole entry, the tested form may be a part): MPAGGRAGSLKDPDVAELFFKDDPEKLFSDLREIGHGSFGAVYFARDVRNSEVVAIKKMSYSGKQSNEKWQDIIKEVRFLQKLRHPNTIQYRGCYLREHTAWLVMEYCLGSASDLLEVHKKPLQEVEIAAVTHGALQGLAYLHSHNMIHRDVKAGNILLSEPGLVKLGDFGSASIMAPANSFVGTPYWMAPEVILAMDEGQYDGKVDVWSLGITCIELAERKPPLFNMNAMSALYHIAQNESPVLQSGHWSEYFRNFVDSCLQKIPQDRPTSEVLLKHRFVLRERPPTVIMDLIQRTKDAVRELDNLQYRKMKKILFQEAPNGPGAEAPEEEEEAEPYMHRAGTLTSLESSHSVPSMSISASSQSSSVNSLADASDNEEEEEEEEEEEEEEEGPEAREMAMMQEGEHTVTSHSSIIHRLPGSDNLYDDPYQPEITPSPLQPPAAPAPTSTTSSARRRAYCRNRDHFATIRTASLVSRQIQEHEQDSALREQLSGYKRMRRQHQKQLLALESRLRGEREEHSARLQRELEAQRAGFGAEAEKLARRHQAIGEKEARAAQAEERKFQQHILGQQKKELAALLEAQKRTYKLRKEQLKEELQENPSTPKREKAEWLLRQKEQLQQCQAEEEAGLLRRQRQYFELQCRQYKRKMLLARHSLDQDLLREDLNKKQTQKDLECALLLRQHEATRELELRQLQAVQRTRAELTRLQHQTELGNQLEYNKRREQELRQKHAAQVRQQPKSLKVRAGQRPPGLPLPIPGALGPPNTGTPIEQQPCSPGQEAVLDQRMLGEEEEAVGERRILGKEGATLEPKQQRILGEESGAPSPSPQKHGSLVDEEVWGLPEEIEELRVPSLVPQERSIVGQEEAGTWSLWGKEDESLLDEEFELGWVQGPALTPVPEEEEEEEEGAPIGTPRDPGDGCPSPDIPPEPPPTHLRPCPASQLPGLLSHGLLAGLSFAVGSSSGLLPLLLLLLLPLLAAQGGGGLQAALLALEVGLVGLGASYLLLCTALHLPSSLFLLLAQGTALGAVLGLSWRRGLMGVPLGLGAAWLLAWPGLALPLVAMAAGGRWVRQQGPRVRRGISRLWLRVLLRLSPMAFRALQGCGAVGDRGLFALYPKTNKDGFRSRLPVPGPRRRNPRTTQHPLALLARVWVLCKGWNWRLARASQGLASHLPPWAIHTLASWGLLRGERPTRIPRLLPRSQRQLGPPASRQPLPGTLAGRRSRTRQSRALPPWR
Sequence of Mast/stem cell growth factor receptor Kit (Homo sapiens), P10721 [D816V] (P10721 whole entry D816V): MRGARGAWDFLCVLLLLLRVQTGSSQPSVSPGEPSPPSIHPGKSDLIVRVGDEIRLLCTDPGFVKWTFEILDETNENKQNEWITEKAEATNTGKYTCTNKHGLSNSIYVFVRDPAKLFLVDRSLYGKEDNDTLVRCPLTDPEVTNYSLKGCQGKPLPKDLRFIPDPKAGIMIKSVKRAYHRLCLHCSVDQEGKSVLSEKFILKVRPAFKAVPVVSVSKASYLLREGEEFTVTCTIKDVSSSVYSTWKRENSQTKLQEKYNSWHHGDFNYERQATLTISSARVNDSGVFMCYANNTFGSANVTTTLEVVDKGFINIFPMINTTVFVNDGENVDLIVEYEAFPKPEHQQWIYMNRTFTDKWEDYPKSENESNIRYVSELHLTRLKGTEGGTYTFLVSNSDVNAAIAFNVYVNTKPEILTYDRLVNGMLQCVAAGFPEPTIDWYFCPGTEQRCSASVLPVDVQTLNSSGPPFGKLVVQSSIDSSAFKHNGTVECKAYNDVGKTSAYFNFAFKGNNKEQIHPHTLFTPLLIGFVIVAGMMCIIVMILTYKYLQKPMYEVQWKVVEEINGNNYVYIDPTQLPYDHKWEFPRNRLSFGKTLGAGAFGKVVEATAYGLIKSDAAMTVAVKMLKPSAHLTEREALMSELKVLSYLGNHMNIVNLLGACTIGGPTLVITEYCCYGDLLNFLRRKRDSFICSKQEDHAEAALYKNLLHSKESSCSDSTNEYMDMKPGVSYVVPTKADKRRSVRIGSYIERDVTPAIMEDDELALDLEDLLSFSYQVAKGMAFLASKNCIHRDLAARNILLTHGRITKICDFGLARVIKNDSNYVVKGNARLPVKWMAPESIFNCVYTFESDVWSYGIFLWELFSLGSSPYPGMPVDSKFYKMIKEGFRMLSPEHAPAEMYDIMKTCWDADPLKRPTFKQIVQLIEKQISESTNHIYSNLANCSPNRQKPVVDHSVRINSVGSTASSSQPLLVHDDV

What does the source list for `Cc1ccc(NC(=O)C2(C(=O)Nc3ccc(Nc4ncc(F)c(-c5cc(F)c6nc(C)n(C(C)C)c6c5)n4)cc3)CC2)cc1`?
inhibition [1]: Active; inhibition [2]: 42%; inhibition [3]: 0%; inhibition [4]: Active; Activity [5]: Active; Vd [6]: 2 L/kg; inhibition [7]: 37%; inhibition [8]: 2%; inhibition [9]: 0%; inhibition [10]: 7%; inhibition [11]: 33%; inhibition [12]: 0%; Activity [13]: Non-Toxic; inhibition [14]: 9%; inhibition [15]: 0%; MRT last [16]: 2 h; inhibition [17]: 56%; inhibition [18]: Active; Activity [19]: Non-Toxic; inhibition [20]: 49%; inhibition [21]: 32%; inhibition [22]: 0%

For `COc1cc2nccc(Oc3ccc(NC(=O)C4(C(=O)Nc5ccc(F)cc5)CC4)cc3)c2cc1OC` [CABOZANTINIB], which inhibition [23] is on record?
The inhibition was “Active”.
